# Compounds with a hit are over-represented: about 5.9% of the library has one in this group of screens.
# IDH1 R132H inh – blocks human IDH1 R132H reductase activity; O75874; diaphorase/resazurin fluorescence, 60 min; inhibition, % at 10 µM; hit rate 0.18% among 70,000; AID 624101; in the data active means inhibition above about 34%; inconclusive means no clear call, values can overlap the other calls; inactive means below about 11%
# Target sequence (O75874 whole entry R132H): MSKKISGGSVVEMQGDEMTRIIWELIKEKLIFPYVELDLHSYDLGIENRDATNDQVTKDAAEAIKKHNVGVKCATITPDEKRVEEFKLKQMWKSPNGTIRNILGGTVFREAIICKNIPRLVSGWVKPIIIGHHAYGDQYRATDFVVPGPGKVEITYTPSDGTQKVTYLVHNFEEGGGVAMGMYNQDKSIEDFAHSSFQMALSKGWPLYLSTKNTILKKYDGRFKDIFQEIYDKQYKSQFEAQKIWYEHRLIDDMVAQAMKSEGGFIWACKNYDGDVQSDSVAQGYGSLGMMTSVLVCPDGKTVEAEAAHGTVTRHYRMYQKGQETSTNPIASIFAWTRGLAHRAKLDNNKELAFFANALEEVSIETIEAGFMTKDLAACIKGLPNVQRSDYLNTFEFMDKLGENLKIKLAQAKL
# Pf Dd2 growth – blocks growth of Plasmodium falciparum Dd2 parasites | hit rate 2.3% among 94,000 | AID 1159554 | P. falciparum Dd2 growth, SYBR Green, 72 h; hits give low values | activity change, % at 10 µM; in the data active means activity change below about -80%; inconclusive means no clear call, values can overlap the other calls
# KDM4C inh – KDM4C (human) demethylase inhibition. Q9H3R0. GST-KDM4C 2-372, H3K9me3 peptide, LANCE TR-FRET. inhibition, % at 12.5 µM. hit rate 0.15% among 96,000. AID 720574;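 active means mean replicate inhibition above about 25%, with at least 55% of replicates also reaching it, limit read from the data, passing the limit was not always enough; inconclusive means only one of those two conditions met; inactive means neither condition met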
#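 System: N-terminal GST-fused human GASC-1 (KDM4C) fragment, residues 2-372; amount: enzyme final amount 10 nM; incubation: reaction 30 min RT, detection step 1 h RT; medium: HEPES buffer, pH 7.5, plus ascorbate; technique: LANCE TR-FRET, Eu antibody, ULight-streptavidin, EDTA, ex 340 nm, em 618/671 nm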
# T cruzi growth-1 – inhibitors of T. cruzi proliferation | hit rate 5.9% among 77,000 | AID 624255 | inhibition, % at 8.34 µM | T. cruzi beta-gal in NIH3T3, GalScreen luminescence, 90 h;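 active means mean inhibition above about 93%, with at least 55% of replicates each passing it, limit read from the data, passing the limit was not always enough; inconclusive means only one of those two conditions holds; inactive means neither condition holds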
# T cruzi growth-2 – inhibitors of T. cruzi proliferation; inhibition, % at 8.35 µM; hit rate 72% among 5,600; T. cruzi beta-gal in NIH3T3, GalScreen luminescence, 90 h; shares compounds with T cruzi growth-1;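 active means mean replicate inhibition above about 95% and at least 55% of replicates individually reaching it, limit read from the data; inconclusive means only one of the two criteria is met; inactive means neither criterion is met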
# T cruzi growth-3 – Trypanosoma cruzi proliferation inhibition. shares compounds with T cruzi growth-1. T. cruzi beta-gal in NIH3T3, GalScreen luminescence, 90 h. inhibition, % at 2.09 µM. hit rate 21% among 5,600. AID 651740;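 active means mean inhibition above about 95%, with at least 55% of replicates also reaching it, limit read from the data; inconclusive means meets just one of the two conditions; inactive means meets neither condition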
# NIH3T3 tox – kills mouse NIH/3T3 fibroblasts. shares compounds with T cruzi growth-1. NIH/3T3 viability, CellTiter-Glo ATP luminescence, 90 h. cytotoxicity (signal decrease), % at 8.35 µM. hit rate 14% among 5,600;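 active means mean signal decrease across replicates above about 35% based on untreated-well scatter, with enough replicates individually passing, limit read from the data; inconclusive means no rule stated though some were filed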
# NIH3T3 tox 2 – kills mouse NIH/3T3 fibroblasts; shares compounds with T cruzi growth-1; NIH/3T3 viability, CellTiter-Glo ATP luminescence, 90 h; inhibition, % at 24.9 µM; hit rate 56% among 5,600;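 active means mean loss of cell viability signal at or above a set limit, and enough replicates individually reaching it; inconclusive means meets only the mean limit or only the replicate share; inactive means meets neither condition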
# A number is an active result; i = inactive; ? = inconclusive; nt = no result shown; ! = a repeat was not active.
SMILES,IDH1 R132H inh,Pf Dd2 growth,KDM4C inh,T cruzi growth-1,T cruzi growth-2,T cruzi growth-3,NIH3T3 tox,NIH3T3 tox 2
CCOc1ccc(NC(=O)Cn2cnc3scc(-c4ccc(C)cc4)c3c2=O)cc1,i,nt,nt,nt,nt,nt,nt,nt
O=C(CSc1nc(-c2ccccc2)cc(C(F)(F)F)n1)Nc1cccc(Cl)c1Cl,i,nt,nt,nt,nt,nt,nt,nt
CO[C@@H]1CN(C)C(=O)c2ccc(NS(=O)(=O)c3cccc(F)c3)cc2OC[C@@H](C)N(Cc2cc(F)ccc2F)C[C@@H]1C,i,i,i,nt,nt,nt,nt,nt
C[C@@H]1CN([C@H](C)CO)C(=O)c2cc(C3=CCCC3)cnc2O[C@@H]1CN(C)C(=O)Cc1ccncc1,nt,i,i,95.8,i,i,i,28.3
Cc1ccc(S(=O)(=O)N(C)C[C@H]2OCCCC[C@H](C)Oc3ccc(NC(=O)Nc4ccc5c(c4)OCO5)cc3C(=O)N([C@H](C)CO)C[C@@H]2C)cc1,nt,i,i,nt,nt,nt,nt,nt
OC[C@H]1[C@@H](c2ccc(-c3ccc(F)cc3)cc2)[C@H]2CN(CCC(F)(F)F)CCCCN21,nt,i,i,101.6,103.5,i,56.5,105.1
Cc1cc(O)c(Cc2c(O)cc(C)oc2=O)c(=O)o1,i,nt,nt,nt,nt,nt,nt,nt
C[C@H](CO)N1C[C@H](C)[C@@H](CN(C)C(=O)c2ccccc2)Oc2cc(C3=CCCC3)ccc2S1(=O)=O,i,i,i,i,nt,nt,nt,nt
CC(C)NC(=O)N(C)C[C@H]1OCCCC[C@@H](C)Oc2ccc(NC(=O)C3CCCCC3)cc2C(=O)N([C@H](C)CO)C[C@@H]1C,nt,i,i,99!,i,i,i,i
N#Cc1ccc(-c2ccc([C@H]3[C@H]4CN(S(=O)(=O)c5ccccc5)CCCCN4[C@H]3CO)cc2)cc1,nt,i,i,114,107,i,i,i
C[C@@H]1CN([C@@H](C)CO)S(=O)(=O)c2ccc(C#CC(C)(C)O)cc2O[C@H]1CN(C)Cc1ccncc1,i,i,i,99.9,100.0,i,i,55.9
C[C@@H]1CN([C@H](C)CO)C(=O)c2cccc(NC(=O)Nc3ccc(F)cc3)c2O[C@@H]1CN(C)Cc1ccc(-c2ccccc2)cc1,nt,i,i,?,105,i,i,71
C[C@@H]1CN([C@@H](C)CO)S(=O)(=O)c2ccc(-c3ccncc3)cc2O[C@H]1CN(C)C(=O)Nc1ccc(C(F)(F)F)cc1,i,i,i,i,nt,nt,nt,nt
CN1C[C@@H](O)COC[C@H]2O[C@@H](CC(=O)N3CCN(c4ccccc4)CC3)CC[C@@H]21,nt,i,i,i,nt,nt,nt,nt
COc1ccc(C#Cc2ccc3c(c2)O[C@@H](CN(C)C(=O)NC2CCCCC2)[C@@H](C)CN([C@H](C)CO)S3(=O)=O)cc1,i,-81,i,?,95,113,i,i
CC(C)NC(=O)Nc1ccc2c(c1)C(=O)N([C@H](C)CO)C[C@@H](C)[C@@H](CN(C)S(=O)(=O)c1ccc(Cl)cc1)OCCCC[C@@H](C)O2,i,i,i,98.0,96.0,i,i,24.0
C[C@@H]1CN([C@@H](C)CO)S(=O)(=O)c2ccc(C#CCN(C)C)cc2O[C@H]1CN(C)C(=O)c1ccccc1F,i,i,i,101,109,i,i,i
COc1ccccc1NC(=O)C1=C(C)NC2=C(C(=O)CC(c3ccc(OC)c(OC)c3)C2)C1c1ccc(C)o1 (stereo unspecified),i,nt,nt,nt,nt,nt,nt,nt
COc1ccccc1NC(=O)CSc1nnc(-c2cccc3ccccc23)n1-c1ccccc1,i,nt,nt,nt,nt,nt,nt,nt
C[C@H](CO)N1C[C@H](C)[C@@H](CN(C)Cc2cncnc2)Oc2cc(/C=C/c3ccccc3)ccc2S1(=O)=O,i,i,i,121.3,98.2,101.9,40.6,80.9
C[C@H]1CN([C@@H](C)CO)C(=O)Cc2cc(NC(=O)Cc3ccccc3)ccc2O[C@H]1CN(C)Cc1ccc(C(F)(F)F)cc1,i,i,i,104.9,107.7,i,i,104.1
COc1ccc(NC(=O)C(C)N(c2ccc(Cl)cc2)S(C)(=O)=O)cc1OC (stereo unspecified),i,nt,nt,nt,nt,nt,nt,nt
O=C(Nc1ccccc1)N1CCCCN2[C@H](CO)[C@H](c3ccc(-c4ccncc4)cc3)[C@H]2C1,nt,i,i,96,i,i,i,i
CCCc1cc(=O)[nH]c(SCC(=O)Nc2cc(C)cc(C)c2)n1,i,nt,nt,nt,nt,nt,nt,nt
CC(=O)C1=C(c2ccccc2)NC(=S)NC1c1cc(Cl)ccc1OCC(=O)O (stereo unspecified),i,nt,nt,nt,nt,nt,nt,nt
SMILES,IDH1 R132H inh,Pf Dd2 growth,KDM4C inh,T cruzi growth-1,T cruzi growth-2,T cruzi growth-3,NIH3T3 tox,NIH3T3 tox 2
CCCC#Cc1ccc([C@H]2[C@H]3CN(CC4CCOCC4)CCCCN3[C@H]2CO)cc1,nt,i,i,i,nt,nt,nt,nt
O=C(Cn1cnc2ccccc2c1=O)Nc1cc(Cl)c(Cl)cc1Cl,i,nt,nt,nt,nt,nt,nt,nt
C[C@@H]1CCCCO[C@H](CN(C)C(=O)Nc2cccc3ccccc23)[C@H](C)CN([C@H](C)CO)C(=O)c2cc(NS(=O)(=O)c3ccc(Cl)cc3)ccc2O1,i,i,i,105,108,113,i,i
C[C@@H]1CN([C@H](C)CO)S(=O)(=O)c2ccc(C3=CCCC3)cc2O[C@H]1CN(C)C(=O)C1CCC1,i,i,i,110.7,i,i,i,24.3
CC(C)CC#Cc1ccc2c(c1)O[C@H](CN(C)C(=O)Cc1ccccc1)[C@@H](C)CN([C@@H](C)CO)S2(=O)=O,i,i,i,127,104,111,i,104
O=C(NCC1CCCO1)C1CC(c2ccccc2O)=NO1 (stereo unspecified),i,nt,nt,nt,nt,nt,nt,nt
O=C(NCC(F)(F)F)[C@@H]1[C@@H](CO)[C@@H]2Cn3c(cccc3=O)[C@H]1N2C(=O)C1CC1,nt,i,i,?,i,i,i,i
COc1cccc(C#Cc2ccc([C@@H]3[C@H](C#N)N(C(=O)C4CCCC4)[C@H]3CO)cc2)c1,nt,i,i,nt,nt,nt,nt,nt
C[C@H](CO)N1C[C@H](C)[C@@H](CN(C)Cc2cccnc2)Oc2cc(C#CCN(C)C)ccc2S1(=O)=O,i,i,i,104,103,104,i,i
Cc1cc(C)cc(N(C(C)C(=O)Nc2cccc3ccccc23)S(C)(=O)=O)c1 (stereo unspecified),i,nt,nt,nt,nt,nt,nt,nt
C[C@H](CO)N1C[C@H](C)[C@H](CN(C)C(=O)C2CCCCC2)Oc2cc(C3=CCCCC3)ccc2S1(=O)=O,nt,i,i,115.6,102.0,i,i,106.6
CCOc1cc(C2N=C(Nc3nc4ccccc4o3)NC3=C2C(=O)CC(C)(C)C3)ccc1O (stereo unspecified),i,nt,nt,nt,nt,nt,nt,nt
COc1ccc2c3c([nH]c2c1)[C@H](CO)N(C(=O)CN(C)C)CC31CN(CC2CCOCC2)C1,nt,i,i,nt,nt,nt,nt,nt
